Screening data (PubChem BioAssay)
In the library only some 2.3% were active in any assay of this set; here they are far more common.
TRPC4 PAM: allosteric potentiators of mouse TRPC4 channel | 310,000 compounds, 0.42% hits | HEK293 TRPC4beta/mu-opioid, DAMGO EC20, Fluo-4 Ca2+ flux; active compounds read high | B-score at 10 µM | Q9QUQ5;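 active = B-score of calcium response area above 5 SD of library B-scores, with initial fluorescence ratio within 5 SD of library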
TRPC4 inh: inhibitors of mouse TRPC4 channel. HEK293 TRPC4beta/mu-opioid, DAMGO-evoked Fluo4 calcium flux; active compounds read low. 300,000 compounds, 0.39% hits. AID 2247. Q9QUQ5. B-score at 10 µM;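 active = B-score over 3 SD under the library average, no early fluorescence shift, positive overall ratio signal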
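Test system – stable TRPC4beta/mu-opioid receptor HEK293 cells · Probe or stimulus – DAMGO, a submaximal dose followed by a maximal one · Dosing – one concentration per compound · Signal – Fluo4 calcium fluorescence by kinetic imaging, 5 s 1 Hz baseline · Evaluation – per-well B score of integrated baseline-normalized Fluo4 ratio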
TRPC6 inhibitor: mouse TRPC6 channel inhibition. 310,000 compounds, 1.1% hits. B-score at 10 µM. HEK293-TRPC6, membrane potential dye, ACh-evoked depolarization; active compounds read low. Q61143;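 active = B-score under library mean minus 3 SD, initial fluorescence not abnormally high, positive integrated signal ratio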;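 also: B-score derived from integrated fluorescence ratio over the kinetic read; more negative B-score means stronger inhibition of depolarization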
Target sequence (Q61143 whole entry, looked up): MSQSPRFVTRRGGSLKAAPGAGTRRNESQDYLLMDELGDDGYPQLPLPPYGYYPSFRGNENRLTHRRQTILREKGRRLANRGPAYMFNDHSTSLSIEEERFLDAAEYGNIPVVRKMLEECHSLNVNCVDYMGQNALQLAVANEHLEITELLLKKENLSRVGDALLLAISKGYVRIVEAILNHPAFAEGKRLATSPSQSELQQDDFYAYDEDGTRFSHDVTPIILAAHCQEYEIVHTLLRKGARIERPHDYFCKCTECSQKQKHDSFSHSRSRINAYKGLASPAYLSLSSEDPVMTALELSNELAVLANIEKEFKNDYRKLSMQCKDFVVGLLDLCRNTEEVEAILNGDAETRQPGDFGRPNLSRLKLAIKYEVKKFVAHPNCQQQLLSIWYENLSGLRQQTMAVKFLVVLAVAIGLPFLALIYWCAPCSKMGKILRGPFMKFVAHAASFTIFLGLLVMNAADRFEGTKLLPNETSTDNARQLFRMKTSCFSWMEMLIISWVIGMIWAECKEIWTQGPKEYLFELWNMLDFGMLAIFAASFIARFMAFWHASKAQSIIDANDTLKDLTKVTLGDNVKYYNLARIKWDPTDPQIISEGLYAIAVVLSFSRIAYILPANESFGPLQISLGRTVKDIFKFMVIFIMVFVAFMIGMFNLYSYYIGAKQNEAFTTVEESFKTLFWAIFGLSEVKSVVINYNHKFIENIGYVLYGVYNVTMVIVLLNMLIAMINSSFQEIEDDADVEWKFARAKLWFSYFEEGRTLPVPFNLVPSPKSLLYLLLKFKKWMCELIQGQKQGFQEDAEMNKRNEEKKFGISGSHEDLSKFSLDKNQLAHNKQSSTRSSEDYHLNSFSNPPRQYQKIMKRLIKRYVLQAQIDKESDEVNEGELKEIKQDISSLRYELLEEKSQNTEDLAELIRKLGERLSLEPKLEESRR
TRPC4 act: activators of mouse TRPC4 channel | HEK293 TRPC4beta/mu-opioid, Fluo4 calcium fluorescence; active compounds read high | B-score at 10 µM | 310,000 compounds, 0.49% hits | AID 2237;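 active = B-score above 5 SD of library B-scores, and initial fluorescence ratio not above library mean plus 5 SD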;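 also: positive B-score marks a calcium rise read as TRPC4 activation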
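system = HEK293 cells stably co-expressing mouse TRPC4beta and mu-opioid receptor | schedule = Fluo4 dye loading 45 min at room temperature, 110 s recording | measure = B-scored integrated calcium fluorescence ratio | signal = Fluo4 calcium-sensitive dye fluorescence, kinetic, 1 Hz baseline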
TRPC6 act: mouse TRPC6 channel activation; Q61143; 310,000 compounds, 0.13% hits; HEK293-TRPC6 membrane potential dye fluorescence; active compounds read high; B-score at 10 µM;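 active = B-score of the integrated fluorescence ratio above library mean plus 3 SD, and starting fluorescence ratio within library mean plus 5 SD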;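 also: higher score means more depolarization so channel activation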
TRPC4 spec 2: mouse TRPC4 off-target activity of TRPC6 inhibitors, second screen; shares compounds with TRPC6 inhibitor; HEK293 TRPC4/MOR, membrane potential dye fluorescence; channel activated by saturating DAMGO dose; inhibition, % at 10 µM; 920 compounds, 42% hits; AID 2776;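 active = compounds whose fluorescence signal differed from control wells by over 3 SD, either direction, in both duplicate plates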
TRPC4 spec: selectivity of TRPC6 inhibitors: effect on mouse TRPC4; activity change, negative = inhibition, % at 10 µM; shares compounds with TRPC6 inhibitor; 920 compounds, 61% hits; HEK293 TRPC4/mu-opioid, membrane potential fluorescence;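 active = rise or fall in signal beyond 3 SD of buffer-only wells in both replicate plates, either sign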;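 also: integrated kinetic ratio of fluorescence range over baseline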
HEK293 MPD ctr 2-1: parental HEK293 nonspecific activity of TRPC6 inhibitors, second screen | 920 compounds, 31% hits | signal change vs control, % at 10 µM | parental HEK293 membrane potential dye fluorescence; maximal acetylcholine challenge after compound addition | shares compounds with TRPC6 inhibitor;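 active = membrane potential signal moving either way by over 3 SD of the maximum-effect control, in both duplicate plates, meaning non-specific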
HEK293 MPD ctr-1: checks TRPC6 inhibitor effects in parental HEK293 cells | shares compounds with TRPC6 inhibitor | parental HEK293 membrane potential dye fluorescence | membrane potential signal change, % at 10 µM | 920 compounds, 60% hits | AID 2780;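 active = membrane potential signal shifting up or down by more than 3 SD of buffer-only wells, on both duplicate plates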
HEK293 MPD ctr-2: parental HEK293 nonspecific activity of TRPC6 modulators | shares compounds with TRPC6 inhibitor | 2,400 compounds, 51% hits | membrane potential signal change, % at 10 µM | membrane potential dye fluorescence | AID 488924;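 active = membrane potential signal moves up or down beyond 5 SD from buffer-only wells, on both duplicate plates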
HEK293 MPD ctr 2-2: second check of TRPC6 modulator effects in parental HEK293 cells | AID 488926 | 2,400 compounds, 14% hits | inhibition, % at 10 µM | shares compounds with TRPC6 inhibitor | membrane potential dye fluorescence; after compound, maximal acetylcholine stimulation;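 active = membrane potential signal drops by more than 5 SD from the mean control signal, in both duplicate plates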
TRPC4 ctr mod: tests whether TRPC6 modulators also affect mouse TRPC4; shares compounds with TRPC6 inhibitor; HEK293 TRPC4/mu-opioid, membrane potential fluorescence; percent change from control (negative = decrease, positive = increase), % at 10 µM; 2,400 compounds, 69% hits; AID 488927;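 active = membrane potential signal moved up or down beyond 5 SD of buffer control wells, in both duplicate plates, actives on both sides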
TRPC4/MOR inh 2: second check of whether TRPC6 modulators also affect mouse TRPC4 | HEK293 TRPC4/mu-opioid, membrane potential dye fluorescence; stimulated with maximal-effect DAMGO | 2,400 compounds, 55% hits | shares compounds with TRPC6 inhibitor | inhibition, % at 10 µM;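 active = drop in membrane potential signal beyond 5 SD of the control wells in both duplicate plates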;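 also: TRPC4 counter screen for TRPC6 hits run under conditions tuned for TRPC6 not TRPC4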
TRPC6 inh conf: mouse TRPC6 inhibitor confirmation | shares compounds with TRPC6 inhibitor | HEK293-TRPC6, membrane potential dye, ACh-evoked depolarization | inhibition, % at 10 µM | 3,300 compounds, 43% hits | AID 488960;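 active = fluorescence ratio falls more than 5 SD below the full-stimulation control mean, in both duplicate runs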;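 also: integrated fluorescence ratio of peak minus minimum over baseline after agonist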
TRPC6 act conf: confirmation of mouse TRPC6 activators; shares compounds with TRPC6 inhibitor; HEK293-TRPC6 membrane potential dye fluorescence, FDSS; activation, % at 10 µM; 2,800 compounds, 11% hits;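 active = ratio signal rise beyond 5 SD above unstimulated control wells' mean, seen in both duplicate runs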
Hits are given with their value; – = inactive; · = not tested or not shown.

SMILES	TRPC4 PAM	TRPC4 inh	TRPC6 inhibitor	TRPC4 act	TRPC6 act	HEK293 MPD ctr-2	HEK293 MPD ctr 2-2	TRPC4 ctr mod	TRPC4/MOR inh 2	TRPC6 inh conf	TRPC6 act conf	others
CN(C)CCNc1c2c(c(C#N)c3nc4ccccc4n13)CCCC2	–	–	-11.2	–	–	·	·	·	·	72.6%	–	TRPC4 spec 2=59.5%;TRPC4 spec=-28.1%;HEK293 MPD ctr 2-1=48.0%;HEK293 MPD ctr-1=-383.5%
O=C(CN(C(=O)CCC(=O)Nc1nccs1)c1cccc(F)c1)NCc1ccccc1	–	–	–	–	–	·	·	·	·	·	·
CCC1CCCCN1CCCNC(=O)c1ccc2c(c1)N(Cc1c(F)cccc1Cl)C(=O)CS2 (stereo unspecified)	–	–	-6.5	–	–	–	–	-17%	82%	78%	–
N=C1C(c2nc3ccccc3s2)=C(O)CN1Cc1ccccc1	–	–	–	–	–	·	·	·	·	·	·
O=C1S/C(=C\c2ccc(N3CCOCC3)o2)C(=O)N1Cc1c(F)cccc1Cl	17	–	–	43	28.4	226.0%	–	117.0%	–	–	–
Cc1ccc(C(C(=O)NC2CCCCC2)N(Cc2ccco2)C(=O)Cn2cnc3ccccc32)cc1 (stereo unspecified)	–	–	–	–	17	–	–	122%	–	–	30%
COC(=O)c1ccc(CSc2nc3ccccc3c(=O)n2C)o1	–	–	–	–	–	·	·	·	·	·	·
CC(=O)c1ccc(N2CCN(C(=O)/C=C/c3ccc(S(=O)(=O)N4CCOCC4)cc3)CC2)cc1	–	–	–	–	–	·	·	·	·	·	·
CCOC(=O)C1(CCOC)CCN(C(=O)Cc2ccc3ccccc3c2)CC1	–	–	–	–	–	·	·	·	·	·	·
Cc1cc(C)n2nc(C(=O)N/N=C/c3ccco3)nc2n1	–	–	-6.6	–	–	-275%	–	-50%	32%	–	–
CCOC(=O)c1cc(C)n(-c2c(C)n(C)n(-c3ccccc3)c2=O)c1C	–	–	-6	–	–	–	–	–	–	–	–
O=C(OCc1nnc(-c2ccccc2)o1)c1ccc2c(c1)OCCO2	–	–	-5.8	–	–	–	–	12%	–	–	·
CCC(C)(C)NC(=O)C(c1cccn1C)N(C(=O)Cn1nnc2ccccc21)c1ccc(OC)cc1OC (stereo unspecified)	–	–	-8.1	–	12	124%	–	44%	41%	38%	68%
CCCCN(CCCNC(=O)c1ccc(CS(=O)(=O)c2c(Cl)cccc2Cl)o1)Cc1ccccc1	–	–	–	–	–	·	·	·	·	·	·
CC1=CC(=C(C#N)c2nc3ccccc3s2)C=C(C)N1CC1CCCO1 (stereo unspecified)	–	–	-9.8	–	–	486%	–	-92%	–	–	–
Cc1cc(C)c(C(=O)OCC(=O)Nc2cccc(S(=O)(=O)N3CCCCC3)c2)c(C)c1	–	–	–	–	–	·	·	·	·	·	·
COc1ccccc1N1CCN(C(=O)c2cc(-c3ccc(C)cc3)on2)CC1	–	–	–	–	–	·	·	·	·	·	·
CNC(=O)NC(=O)COC(=O)/C=C/c1cccc(Br)c1	–	–	-8.5	–	–	·	·	·	·	–	–	TRPC4 spec 2=–;TRPC4 spec=–;HEK293 MPD ctr 2-1=–;HEK293 MPD ctr-1=–
CN(c1ccccc1)S(=O)(=O)c1cccc(C(=O)N2CCN(c3ccccn3)CC2)c1	–	–	-7.22	–	11.9	143.5%	–	37.5%	–	64.0%	94.0%
CN(C)CCSc1nc(N)c2c3c(sc2n1)CN(C)CC3	–	–	-8.6	–	–	-210%	–	-39%	46%	55%	–
CCCn1nc(C(=O)NNC(=O)CCCOc2ccc(C)cc2)c2ccccc2c1=O	–	–	–	–	–	·	·	·	·	·	·
N/C(=N\OC(=O)COc1ccc2ccccc2c1)c1ccncc1	–	–	–	–	–	·	·	·	·	·	·
COc1ccc(OCC(=O)OC2CCN(C)CC2)cc1	–	–	–	–	–	·	·	·	·	·	·
O=C1CCN(CCCc2ccccc2)CCN1[C@H](CO)Cc1ccccc1	–	·	–	–	–	·	·	·	·	·	·
O=C(Nc1cc(F)ccc1F)N1CCN(c2ccnc3cc(Cl)ccc23)CC1	–	–	–	–	–	·	·	·	·	·	·
SMILES	TRPC4 PAM	TRPC4 inh	TRPC6 inhibitor	TRPC4 act	TRPC6 act	HEK293 MPD ctr-2	HEK293 MPD ctr 2-2	TRPC4 ctr mod	TRPC4/MOR inh 2	TRPC6 inh conf	TRPC6 act conf	others
Cc1cc(NCCO)c2ccccc2n1	–	–	–	–	–	·	·	·	·	·	·
Cc1[nH]n(-c2ccccc2)c(=O)c1N=Nc1c(O)cc(S(=O)(=O)N(C)C)c2ccccc12	–	–	-8.9	–	–	-135%	80%	-34%	86%	81%	–
CN1CCc2c(sc3c2c(=O)n(-c2ccccc2)c2nncn32)C1	–	–	-5.9	–	–	-101%	–	-20%	–	–	–
CCCSc1nc(N)c2c3c(sc2n1)CN(C)CC3	–	–	-7.1	–	–	-112%	–	-26%	–	–	–
CCOc1ccc(NC(=S)NCc2ccco2)cc1	–	–	–	–	–	·	·	·	·	·	·
COCCOC(=O)c1c(N)n(CCCN2CCOCC2)c2nc3ccccc3nc12	–	–	–	–	–	·	·	·	·	·	·
CCN(CC)CCN(C(=O)C1=COCCO1)c1nc2c(OC)ccc(OC)c2s1	–	–	-5.4	–	–	-104%	–	-26%	69%	–	–
CCN(CC(=O)NCc1cccs1)C(=O)c1cc(S(=O)(=O)NCc2ccccc2)ccc1C	–	–	–	–	–	·	·	·	·	·	·
COc1ccc(C(CNc2nc(-c3cccnc3)nc3ccccc23)N(C)C)cc1 (stereo unspecified)	–	–	-7.5	188	–	-277%	–	-38%	90%	55%	–
Cc1cc(OCCCn2ccnc2)ccc1C(C)C	–	–	–	–	–	·	·	·	·	·	·
